Experimental data published in ChEMBL document CHEMBL4219181, “Site-specific effect of polar functional group-modification in lipids of TLR2 ligands for modulating the ligand immunostimulatory activity” (Bioorg Med Chem Lett, 2018).
Activity calls are given as the source filed them. The rule behind the calls is not given here. Where a SMILES comes first, the peptide text is derived from it. The star is where a group is joined. Propyl(2R-PamO,3-PamO) = CCCCCCCCCCCCCCCC(=O)OC[C@H](C*)OC(=O)CCCCCCCCCCCCCCC; X1 = CCCCCCCCCCCCCCCC(=O)OC[C@H](C*)OC(=O)CCCCCNC(=O)CCCCCCCC; X2 = CCCCCCCCCCCCCCCC(=O)OC[C@H](C*)OC(=O)CCNC(=O)CCCCCCCCCCC; X3 = CCCCCCCCCCCCCCCC(=O)OC[C@H](C*)OC(=O)CCCNC(=O)CCCCCCCCCC; X4 = CCCCCCCCCCCCCCCC(=O)OC[C@H](C*)OC(=O)CCCCCCNC(=O)CCCCCCC; X5 = CCCCCCCCCCCCCCCC(=O)OC[C@H](C*)OC(=O)CCCCNC(=O)CCCCCCCCC; X6 = CCCCCCCCCCCCCCCC(=O)O[C@H](COC(=O)CCCCCCCCCCNC(=O)CCC)C*; X7 = CCCCCCCCCCCCCCCC(=O)O[C@H](COC(=O)CCCCCCCCNC(=O)CCCCC)C*; X8 = CCCCCCCCCCCCCCCC(=O)O[C@H](COC(=O)CCCCCCCCCCCNC(=O)CC)C*; X9 = CCCCCCCCCCCCCCCC(=O)O[C@H](COC(=O)CCCCCCCCCNC(=O)CCCC)C*

What was measured:
Toll-like receptor 2 [1] = target: Toll-like receptor 2 (Homo sapiens, UniProt O60603); test: Inhibition of biotin labelled Pam2CSK4 binding to His tagged human TLR2 after 45 mins by AlphaScreen assay
Sequence of Toll-like receptor 2 (Homo sapiens, UniProt O60603) (O60603 whole entry): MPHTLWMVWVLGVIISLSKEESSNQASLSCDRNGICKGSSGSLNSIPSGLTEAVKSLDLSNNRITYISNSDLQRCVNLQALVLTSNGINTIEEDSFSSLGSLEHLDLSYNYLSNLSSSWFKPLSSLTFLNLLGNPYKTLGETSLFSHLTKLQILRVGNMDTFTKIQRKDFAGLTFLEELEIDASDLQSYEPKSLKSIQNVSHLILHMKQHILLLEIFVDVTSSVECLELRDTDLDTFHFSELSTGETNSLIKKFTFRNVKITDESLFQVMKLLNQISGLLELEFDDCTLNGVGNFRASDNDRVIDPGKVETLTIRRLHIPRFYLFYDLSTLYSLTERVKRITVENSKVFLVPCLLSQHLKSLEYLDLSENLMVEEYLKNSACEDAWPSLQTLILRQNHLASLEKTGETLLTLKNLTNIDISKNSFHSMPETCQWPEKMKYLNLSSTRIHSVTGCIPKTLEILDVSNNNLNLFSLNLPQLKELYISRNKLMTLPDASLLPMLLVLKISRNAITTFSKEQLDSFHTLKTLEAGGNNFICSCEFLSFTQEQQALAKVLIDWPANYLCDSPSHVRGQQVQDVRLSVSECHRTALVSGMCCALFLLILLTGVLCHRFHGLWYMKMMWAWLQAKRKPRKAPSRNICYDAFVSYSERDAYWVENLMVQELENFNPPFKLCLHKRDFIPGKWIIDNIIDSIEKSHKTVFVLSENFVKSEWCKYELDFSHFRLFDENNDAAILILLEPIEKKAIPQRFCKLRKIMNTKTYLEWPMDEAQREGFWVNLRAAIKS
Outline: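 Competitive binding was measured by AlphaScreen using His-tagged human TLR2 protein and biotinylated Pam2CSK4 as the tracer ligand. Competing ligands displace Pam2CSK4-biotin and lower the luminescent proximity signal.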

Toll-like receptor 2 [2] = target: Toll-like receptor 2 (Mus musculus, UniProt Q9QUN7); test: Inhibition of biotin labelled Pam2CSK4 binding to mouse TLR2 Fc chimera protein after 45 mins by AlphaScreen assay
Sequence of Toll-like receptor 2 (Mus musculus, UniProt Q9QUN7) (Q9QUN7 whole entry): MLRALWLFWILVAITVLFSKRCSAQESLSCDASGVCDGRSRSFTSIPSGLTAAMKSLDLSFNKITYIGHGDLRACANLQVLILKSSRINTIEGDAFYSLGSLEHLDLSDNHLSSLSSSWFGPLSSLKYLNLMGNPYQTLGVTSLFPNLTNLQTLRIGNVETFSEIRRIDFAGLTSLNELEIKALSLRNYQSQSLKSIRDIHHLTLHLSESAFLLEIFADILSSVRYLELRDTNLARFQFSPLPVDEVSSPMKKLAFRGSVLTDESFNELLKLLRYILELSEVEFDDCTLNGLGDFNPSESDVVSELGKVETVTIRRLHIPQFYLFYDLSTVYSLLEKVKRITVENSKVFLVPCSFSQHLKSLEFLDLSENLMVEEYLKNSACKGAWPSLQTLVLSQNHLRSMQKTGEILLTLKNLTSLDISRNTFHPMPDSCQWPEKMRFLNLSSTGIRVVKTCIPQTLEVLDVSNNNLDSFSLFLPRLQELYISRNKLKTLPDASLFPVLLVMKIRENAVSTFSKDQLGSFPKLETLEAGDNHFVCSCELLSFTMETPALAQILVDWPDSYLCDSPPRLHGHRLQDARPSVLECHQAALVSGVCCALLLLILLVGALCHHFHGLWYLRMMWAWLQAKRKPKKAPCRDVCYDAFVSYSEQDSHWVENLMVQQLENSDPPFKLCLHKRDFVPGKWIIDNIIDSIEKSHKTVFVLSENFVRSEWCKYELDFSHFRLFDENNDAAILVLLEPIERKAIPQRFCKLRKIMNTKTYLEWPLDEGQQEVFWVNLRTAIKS

THP-1 [3] = test: Immunostimulatory activity in human THP1 cells assessed as increase in TNF-alpha production at 1 to 100 nM after 24 hrs by ELISA; assay type: functional, cell-based
RAW264.7 [4] = test: Immunostimulatory activity in mouse RAW264.7 cells assessed as increase in TNF-alpha production at 1 to 100 nM after 24 hrs by ELISA; assay type: functional, cell-based
THP-1 [5] = test: Immunostimulatory activity in human THP1 cells assessed as increase in TNF-alpha production after 24 hrs by ELISA; assay type: functional, cell-based
THP-1 [6] = test: Immunostimulatory activity in human THP1 cells assessed as increase in IL-6 production after 24 hrs by ELISA; assay type: functional, cell-based
Outline: (§1)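 PMA-differentiated THP-1 human monocytic cells were incubated with a range of ligand concentrations. Secreted IL-6 was measured by ELISA. Data are mean ± standard error of triplicate values, and similar results were obtained in two or three independent experiments.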

RAW264.7 [7] = test: Immunostimulatory activity in mouse RAW264.7 cells assessed as increase in IL-6 production at 1 to 100 nM after 24 hrs by ELISA; assay type: functional, cell-based
Outline: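 Murine RAW264.7 macrophages were incubated with various ligand concentrations, and secreted IL-6 was quantified by ELISA. Values are mean ± standard error of triplicates, with results reproduced in two or three independent experiments.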

THP-1 [8] = test: Immunostimulatory activity in human THP1 cells assessed as increase in IL-6 production at 1 to 100 nM after 24 hrs by ELISA; assay type: functional, cell-based; outline: as §1

IC50 (Toll-like receptor 2 [1]) [µM] | IC50 (Toll-like receptor 2 [2]) [µM] | Structure (SMILES) | Activity (THP-1 [3]) | Activity (RAW264.7 [4]) | Activity (THP-1 [5]) | Activity (THP-1 [6]) | Activity (RAW264.7 [7]) | Activity (THP-1 [8])
0.426 to 0.55 | 0.349 | CCCCCCCCCCCCCCCC(=O)OC[C@H](CSC[C@H](N)C(=O)N[C@@H](CO)C(=O)N[C@@H](CCCCN)C(=O)N[C@@H](CCCCN)C(=O)N[C@@H](CCCCN)C(=O)N[C@@H](CCCCN)C(=O)O)OC(=O)CCCCCCCCCCCCCCC (H-C(Propyl(2R-PamO,3-PamO))SKKKK-OH) | inactive | inactive |  |  |  | 
7.52 |  | CCCCCCCCCCCCCCCC(=O)O[C@H](COC(=O)CCCCCCCCNC(=O)CCCCC)CSC[C@H](N)C(=O)N[C@@H](CO)C(=O)N[C@@H](CCCCN)C(=O)N[C@@H](CCCCN)C(=O)N[C@@H](CCCCN)C(=O)N[C@@H](CCCCN)C(=O)O (H-C(X7)SKKKK-OH) |  |  | Dose-dependent effect | Dose-dependent effect |  | 
1.96 | 1.38 | CCCCCCCCCCCCCCCC(=O)OC[C@H](CSC[C@H](N)C(=O)N[C@@H](CO)C(=O)N[C@@H](CCCCN)C(=O)N[C@@H](CCCCN)C(=O)N[C@@H](CCCCN)C(=O)N[C@@H](CCCCN)C(=O)O)OC(=O)CCCNC(=O)CCCCCCCCCC (H-C(X3)SKKKK-OH) | Active | Active |  |  | Active | Active
3.94 |  | CCCCCCCCCCCCCCCC(=O)O[C@H](COC(=O)CCCCCCCCCCCNC(=O)CC)CSC[C@H](N)C(=O)N[C@@H](CO)C(=O)N[C@@H](CCCCN)C(=O)N[C@@H](CCCCN)C(=O)N[C@@H](CCCCN)C(=O)N[C@@H](CCCCN)C(=O)O (H-C(X8)SKKKK-OH) |  |  | Dose-dependent effect | Dose-dependent effect |  | 
4.75 | 4.75 | CCCCCCCCCCCCCCCC(=O)OC[C@H](CSC[C@H](N)C(=O)N[C@@H](CO)C(=O)N[C@@H](CCCCN)C(=O)N[C@@H](CCCCN)C(=O)N[C@@H](CCCCN)C(=O)N[C@@H](CCCCN)C(=O)O)OC(=O)CCCCCNC(=O)CCCCCCCC (H-C(X1)SKKKK-OH) | Active | Active |  |  | Active | Active
6.43 |  | CCCCCCCCCCCCCCCC(=O)O[C@H](COC(=O)CCCCCCCCCNC(=O)CCCC)CSC[C@H](N)C(=O)N[C@@H](CO)C(=O)N[C@@H](CCCCN)C(=O)N[C@@H](CCCCN)C(=O)N[C@@H](CCCCN)C(=O)N[C@@H](CCCCN)C(=O)O (H-C(X9)SKKKK-OH) |  |  | Dose-dependent effect | Dose-dependent effect |  | 
3.37 | 5.69 | CCCCCCCCCCCCCCCC(=O)OC[C@H](CSC[C@H](N)C(=O)N[C@@H](CO)C(=O)N[C@@H](CCCCN)C(=O)N[C@@H](CCCCN)C(=O)N[C@@H](CCCCN)C(=O)N[C@@H](CCCCN)C(=O)O)OC(=O)CCCCCCNC(=O)CCCCCCC (H-C(X4)SKKKK-OH) | Active | Active |  |  | Active | Active
1.68 | 1.04 | CCCCCCCCCCCCCCCC(=O)OC[C@H](CSC[C@H](N)C(=O)N[C@@H](CO)C(=O)N[C@@H](CCCCN)C(=O)N[C@@H](CCCCN)C(=O)N[C@@H](CCCCN)C(=O)N[C@@H](CCCCN)C(=O)O)OC(=O)CCNC(=O)CCCCCCCCCCC (H-C(X2)SKKKK-OH) | Active | Active |  |  | Active | Active
4.65 | 5.61 | CCCCCCCCCCCCCCCC(=O)OC[C@H](CSC[C@H](N)C(=O)N[C@@H](CO)C(=O)N[C@@H](CCCCN)C(=O)N[C@@H](CCCCN)C(=O)N[C@@H](CCCCN)C(=O)N[C@@H](CCCCN)C(=O)O)OC(=O)CCCCNC(=O)CCCCCCCCC (H-C(X5)SKKKK-OH) | Active | Active |  |  | Active | Active
4.36 |  | CCCCCCCCCCCCCCCC(=O)O[C@H](COC(=O)CCCCCCCCCCNC(=O)CCC)CSC[C@H](N)C(=O)N[C@@H](CO)C(=O)N[C@@H](CCCCN)C(=O)N[C@@H](CCCCN)C(=O)N[C@@H](CCCCN)C(=O)N[C@@H](CCCCN)C(=O)O (H-C(X6)SKKKK-OH) |  |  | Dose-dependent effect | Dose-dependent effect |  | 
